Measurements as given in paper PMC2646117 (Cell host & microbe, 2008).
Where two headings read alike, the source gives them in different places.

Tests used:
PbΔfabI = experiment: Ex vivo drug susceptibility assay, P. berghei asexual blood stages; assay type: cell-based; settings: Plasmodium berghei
PbfabI^Rec = experiment: Ex vivo drug susceptibility assay, P. berghei asexual blood stages; assay type: cell-based; settings: Plasmodium berghei
Method in brief: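 Ex vivo growth of P. berghei asexual blood-stage parasites exposed to the test compound was measured by [³H]-hypoxanthine assay. IC50 was calculated by linear regression. Each compound was tested in duplicate on at least two separate occasions.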

ANKA = experiment: Ex vivo drug susceptibility assay, P. berghei asexual blood stages; assay type: cell-based; settings: Plasmodium berghei
P. falciparum 3D7 = assay type: cell-based; settings: Plasmodium falciparum, 3D7, read-out: mean IC50
P. falciparum Dd2 = assay type: cell-based; settings: Plasmodium falciparum, DD2, read-out: mean IC50
[1] = system: P. berghei (KBG-173 line); assay type: in vivo; settings: for parasitemia on day 6 post-infection: three days twice-daily divided dose
PffabI(A217V)^Dd2 = experiment: Drug susceptibility assay, transgenic line; assay type: cell-based, P. falciparum; settings: Plasmodium falciparum
PffabI(WT)^Dd2 = experiment: Drug susceptibility assay, transgenic line; assay type: cell-based, P. falciparum; settings: Plasmodium falciparum
Dd2^attB = experiment: Drug susceptibility assay, parental line; assay type: cell-based, P. falciparum; settings: Plasmodium falciparum
PffabI(A217V)^3D7 = experiment: Drug susceptibility assay, transgenic line; assay type: cell-based, P. falciparum; settings: Plasmodium falciparum
PffabI(WT)^3D7 = experiment: Drug susceptibility assay, transgenic line; assay type: cell-based, P. falciparum; settings: Plasmodium falciparum
3D7^attB = experiment: Drug susceptibility assay, parental line; assay type: cell-based, P. falciparum; settings: Plasmodium falciparum
PfΔfabI^1 = experiment: Drug susceptibility assay, pffabI knockout clone; assay type: cell-based, P. falciparum; settings: Plasmodium falciparum, read-out: IC50 (mean ± SEM)
PfΔfabI^2 = experiment: Drug susceptibility assay, pffabI knockout clone; assay type: cell-based, P. falciparum; settings: Plasmodium falciparum, read-out: IC50 (mean ± SEM)
P. berghei = settings: SC, 3 mg/kg/day, four days; ref Surolia and Surolia, 2001; cited from earlier work
recombinant PfFabI A217V = recombinant PfFabI A217V versus wild type; ref Kapoor et al., 2004; cited from earlier work

CCN(CC)CCCC(C)Nc1ccnc2cc(Cl)ccc12 (centres unmarked) [chloroquine]
IC50 (PbΔfabI): 11 ± 0.1 nM | IC50 (PbfabI^Rec): 13 ± 0.6 nM | IC50 (ANKA): 10.4 ± 0.3 nM

Oc1cc(Cl)ccc1Oc1ccc(Cl)cc1Cl [triclosan, 5-chloro-2-(2,4-dichlorophenoxy)phenol]
IC50 (P. falciparum 3D7): 1800 nM | IC50 (P. falciparum Dd2): […] | parasitemia at doses above 128 mg/kg/day ([1]; PO or SC, doses higher than 128 mg/kg/day): failed to further suppress the parasitemias | survival times ([1]; PO, 64 mg/kg/day): slight extension in survival times | survival rate at day 31 ([1]; PO, 128 mg/kg/day): 30% | parasitemia on day 6 post-infection ([1]; PO, 128 mg/kg/day, placebo control 61%): 27% | survival rate at day 31 ([1]; PO, 256 mg/kg/day): 30% | mortality / overall survival (toxicity) ([1]; PO, 512 mg/kg/day): some early mortality and decreased overall survival rates | survival ([1]; SC route, 16 to 512 mg/kg/day): ≤ 50% | parasitemia on day 6 post-infection ([1]; SC, 128 mg/kg/day, placebo control 57%): 13% | IC50 (PffabI(A217V)^Dd2; DD2, read-out: IC50 (mean±SEM)): […] | IC90 (PffabI(A217V)^Dd2; DD2, read-out: IC90 (mean±SEM)): […] | IC50 (PffabI(WT)^Dd2; DD2, read-out: IC50 (mean±SEM)): […] | IC90 (PffabI(WT)^Dd2; DD2, read-out: IC90 (mean±SEM)): […] | IC50 (Dd2^attB; DD2, read-out: IC50 (mean±SEM)): 3100 ± 700 nM | IC90 (Dd2^attB; DD2, read-out: IC90 (mean±SEM)): 7200 ± 700 nM | IC50 (PffabI(A217V)^3D7; 3D7, read-out: IC50 (mean±SEM)): […] | IC90 (PffabI(A217V)^3D7; 3D7, read-out: IC90 (mean±SEM)): […] | IC50 (PffabI(WT)^3D7; 3D7, read-out: IC50 (mean±SEM)): […] | IC90 (PffabI(WT)^3D7; 3D7, read-out: IC90 (mean±SEM)): […] | IC50 (3D7^attB; 3D7, read-out: IC50 (mean±SEM)): […] | IC90 (3D7^attB; 3D7, read-out: IC90 (mean±SEM)): 4800 ± 600 nM | IC50 (PfΔfabI^1): 2200 ± 200 nM | IC50 (PfΔfabI^2): 2400 ± 300 nM | IC50 (PbΔfabI; read-out: IC50 (means±SEM)): 1400 ± 100 nM | IC50 (PbfabI^Rec; read-out: IC50 (means±SEM)): 1500 ± 200 nM | IC50 (ANKA; read-out: IC50 (means±SEM)): 1200 ± 100 nM | suppression of P. berghei parasitemia (P. berghei): 75% | decrease in binding affinity conferred by A217V mutation (recombinant PfFabI A217V): 7,000 fold
